This is a sample that favours compounds with a hit; in the whole collection about 3.9% have one here.
Gli-Sufu block = blocks Gli-Sufu signaling in a luciferase reporter; actives 0.74% (n = 340,000); Sufu-KO-LIGHT fibroblasts, Gli luciferase reporter luminescence; inhibition, % at 5 µM;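 active = inhibition above about 55%, limit read from the data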;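 note: 0% = DMSO-treated cells and 100% = wells with medium but no cells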
Jurkat NFkB inh = lowers PMA/ionomycin-induced NF-kB signal in Jurkat cells | PMA/ionomycin-induced NF-kB luciferase reporter, luminescence | actives 0.53% (n = 330,000) | inhibition, % at 4 µM | AID 435003; in the data active = inhibition above about 50%
CHOP inh = CHOP inhibition in unfolded protein response. inhibition, % at 10 µM. actives 3.8% (n = 220,000). AID 2732. CHO-K1 CHOP-promoter luciferase, tunicamycin-induced, 15-18 h;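 active = compounds that reduced the stress-induced luciferase reporter signal by more than about 70% of percent inhibition, limit read from the data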;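 note: 0% = tunicamycin plus vehicle and 100% = wells without tunicamycin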
CHOP UPR activ = apoptotic UPR (CHOP) activation; CHO-CHOP luciferase reporter, luminescence; percent of tunicamycin response over DMSO baseline; activation, % at 10 µM; actives 0.34% (n = 330,000); AID 449763;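 active = at 10 µM dose, activation of 40% or more, normalized to positive control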;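 note: 100% = tunicamycin at 10 µg/mL and 0% = DMSO alone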
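Material: CHO-CHOP cells, stable luciferase reporter of PERK-eIF2a-CHOP signalling; quantity: 500 reporter cells seeded per well; buffer or medium: F12 medium containing 10% fetal bovine serum; compound: one dose, 10 µM in 0.5% DMSO; incubation: 6 h compound treatment, 37 °C; measured by: Steady-Glo luciferase luminescence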
697 NFkB inh = inhibitors of the PMA/ionomycin-induced NF-kB reporter in 697 B cells; 697 B-cell NF-kB luciferase reporter, 16 h; inhibition, % at 4 µM; actives 0.33% (n = 330,000); AID 435022; in the data active = inhibition above about 35%
XBP1 UPR activ = adaptive UPR (XBP1) activation; CHO-XBP1 luciferase reporter, IRE1-XBP1 UPR activation, luminescence; percent of tunicamycin response, DMSO as zero; activation, % at 20 µM; actives 0.33% (n = 330,000);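 active = versus positive control, 20 µM dose yields 30% or more activation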;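 note: 100% = tunicamycin at 10 µg/mL and 0% = DMSO only wells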
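assay system = CHO-XBP1 luciferase reporter cells | amount = 1000 cells/well | buffer or medium = F12 plus 10% FBS | compound dosing = single point, 20 µM final compound, 1% DMSO | incubation = 16-18 h cell attachment at 37 °C, then 6 h compound exposure | detection = Steady-Glo luminescence read | controls = tunicamycin 10 µg/mL and vehicle-only wells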
* hit, by the source's call; · = not tested or not shown.

SMILES | Gli-Sufu block | Jurkat NFkB inh | CHOP inh | CHOP UPR activ | 697 NFkB inh | XBP1 UPR activ
Cc1cccc(NC(=O)c2ccccc2NC(=O)C2CCCCC2)c1C | 2.2 | 0.5 | 77.6* | -2.1 | -16.3 | -4.0
CCCCNC(=O)CNC(=O)c1nn(-c2ccc(OC)cc2OC)c(=O)c2ccccc12 | 7.6 | -8.3 | · | -2.9 | 4.9 | -5.6
CCOC(=O)C(CCCOc1ccc(C)cc1)C(=O)OCC | 7.0 | -12.2 | 94.8* | -1.3 | 2.9 | 0.1
CCOc1cc(-c2c(C#N)c(N)nc3c2CCCC3C)ccc1O (centres undefined) | 9.3 | 0.3 | 56.0 | 1.6 | -10.4 | 2.6
COc1cc(-c2cc(C(=O)Nc3ccc(S(=O)(=O)NCc4ccco4)cc3)c3ccccc3n2)cc(OC)c1OC | 13.6 | 49.2 | 78.7* | 6.8 | -9.2 | 0.0
COc1ccc(C(=O)Nc2nc3c(s2)Cc2cc(OC)ccc2-3)cc1 | -42.2 | 15.0 | 13.3 | -0.2 | 16.2 | -4.2
COc1ccc(-c2nnc(NC(=O)c3ccc(S(=O)(=O)N4CCc5ccccc5C4)cc3)o2)cc1 | 3.7 | 1.6 | 71.1* | 9.5 | -27.5 | 0.2
Cc1ccc(S(=O)(=O)c2c(C)nn(C(C)(C)C)c2OC(=O)c2cccs2)cc1 | 16.8 | 25.0 | 71.5* | 0.5 | -5.4 | -4.6
CC(C)CC(=O)NC(C)C(c1cccs1)N1CCOCC1 (centres undefined) | 4.0 | -15.7 | 1.2 | -0.3 | -11.1 | -3.2
CCOC(=O)Cn1c(C(=O)OCC)cc2sccc21 | 1.5 | -14.8 | 43.0 | 0.8 | 6.5 | -1.2
COC(=O)c1c(NC(=O)CSc2ncnc3ccccc23)sc(C)c1C | -15.0 | 1.7 | · | -0.6 | 8.3 | 0.8
O=C(Nc1cccc([N+](=O)[O-])c1)Nc1cccc([N+](=O)[O-])c1 | 8.2 | 4.8 | 84.2* | 1.4 | 0.8 | 3.9
Nc1nc(Nc2ccc(Cl)cc2)nc(NCc2ccco2)c1[N+](=O)[O-] | -17.3 | -75.3 | 86.5* | 8.7 | -79.9 | 20.1
Cc1ccc(Cl)cc1NC(=S)N(Cc1cccs1)C1CCCC1 | 0.5 | 3.2 | 81.9* | 0.5 | -18.0 | -2.7
Cc1cc(C)cc(OCC(=O)OC/C(O)=C(\C#N)c2nc3ccccc3[nH]2)c1 | -5.7 | 34.6 | 78.7* | 3.5 | 6.0 | -2.9
Cc1ccc([N+](=O)[O-])cc1N/C=C1\CCc2ccccc2C1=O | -40.1 | -45.4 | 85.1* | 13.5 | -58.4 | 3.5
O=C1/C(=C/c2ccccn2)SC(=S)N1Nc1ncc(C(F)(F)F)cc1Cl | 1.3 | · | · | · | · | ·
CC(C)Cn1cc(C(=O)NCc2cccs2)c2c3ccccc3n(C)c2c1=O | 4.6 | -2.8 | 93.6* | -1.1 | 9.1 | -3.1
CCOC(=O)C1=C(CN2CCN(C(=O)c3ccco3)CC2)NC(=O)NC1c1ccc(Cl)cc1 (centres undefined) | -7.2 | -9.4 | · | 2.1 | -10.0 | -3.1
CC1(C)Cc2nc3oc4c(=O)n(CC(=O)Nc5ccc(Cl)cc5)cnc4c3cc2CO1 | -1.4 | 0.1 | 95.1* | 2.3 | 2.9 | -1.5
CC(=O)Nc1ccc(N(C(=O)c2ccco2)C(C(=O)NC2CCCC2)c2ccncc2)cc1 (centres undefined) | -1.6 | -21.0 | · | 4.4 | -9.6 | -0.7
CCNC(=S)N1CCC(C(=O)c2ccc3c(c2)OCCO3)CC1 | 2.8 | -2.5 | 0.1 | -0.3 | -0.4 | 3.1
CC1OC(O[C@H]2CC[C@]3(C)C4C=C[C@]56OC[C@@]7(CC[C@@H](C)[C@H](C)C75)[C@H](O)C[C@@]6(C)[C@]4(C)CC[C@H]3C2(C)C)C(OC2OC(CO)C(O)C(O)C2OC2OCC(O)C(O)C2O)C(O)C1O (some centres undefined) | · | · | 100.5* | · | · | ·
Cc1cc(Br)ccc1OCC(=O)N(Cc1nc(-c2ccccc2)no1)C(C)C | 0.0 | 11.5 | 94.8* | 0.5 | 16.7 | 0.9
CCN(CC(=O)Nc1ccc2c(c1)CCC2)Cc1nc2ccccc2c(=O)[nH]1 | 0.9 | -8.6 | 71.4* | -1.6 | -25.2 | 3.3
SMILES | Gli-Sufu block | Jurkat NFkB inh | CHOP inh | CHOP UPR activ | 697 NFkB inh | XBP1 UPR activ
CC1(C)Cc2c(sc(NC(=O)C(=O)NCCCN3CCOCC3)c2C#N)CO1 | -24.6 | 3.4 | · | 0.3 | -27.7 | -1.2
Cc1ccc(-c2cc(C(F)F)n3ncc(C(=O)Nc4c(C)nn(Cc5c(Cl)cccc5Cl)c4C)c3n2)cc1 | 6.5 | -1.6 | 90.8* | 23.5 | -58.6 | 28.3
COc1ccc2[nH]c3c4c(ccc3c2c1)C(=O)C=CC4=O | 37.5 | 45.3 | 88.6* | -5.6 | -70.7 | -11.8
COc1ccc(-c2cn3cccnc3n2)cc1NC(=O)c1ccc(Br)o1 | -6.5 | -1.7 | 85.7* | 0.6 | 7.6 | 3.8
COc1ccc(Nc2sc(C(=O)c3ccc(Cl)cc3)c(N)c2C(=O)Nc2ccccc2OC)cc1 | 25.8 | -4.9 | 29.1 | -0.6 | -6.0 | 0.9
CC(Sc1nc(-c2ccccc2)cc(C(F)(F)F)n1)C(=O)N1CCCC1 (centres undefined) | 5.8 | -7.3 | 92.2* | -0.3 | 1.6 | 0.0
O=C(CSC1=NNC(c2ccccn2)S1)Nc1ccc(C(F)(F)F)cc1 (centres undefined) | 31.5 | 32.1 | 73.4* | 28.8 | 16.0 | 6.5
CCOC(=O)C1CCCCN1Cc1cccc(Oc2ccccc2)c1 (centres undefined) | 11.0 | 7.8 | · | 2.0 | 7.3 | -4.7
O=C(c1cccc(F)c1)N1CCN(C(=O)c2cc(-c3ccc(Cl)cc3Cl)on2)CC1 | -16.1 | 19.5 | 74.4* | 0.8 | 0.7 | 0.6
NC(=O)CSC1=N/C(=C\c2ccco2)C(=O)N1c1ccc(OC(F)F)cc1 | -8.8 | 11.6 | 27.9 | -1.4 | 16.0 | -2.4
COC(=O)CN1C(=S)N(c2ccc(Cl)cc2)C(=O)C1CC(=O)Nc1ccc(Cl)cc1 (centres undefined) | -3.4 | -10.4 | 91.3* | 1.4 | 12.9 | -6.0
Cc1ccc(C(=O)c2cc(C)sc2NC(=O)CN2CCN(C(=O)c3ccco3)CC2)cc1 | -7.1 | 10.8 | 81.5* | 3.2 | 12.5 | 6.3
CCc1cc(Cn2nc(-c3ccccc3)cc2C(=O)NCC2CC2)on1 | -21.2 | 8.0 | · | -1.3 | 5.8 | 2.2
CC1(C2CC2)NC(=O)N(CC(=O)Nc2ccccc2C#N)C1=O (centres undefined) | -1.2 | 0.9 | · | -1.2 | 15.9 | -0.6
c1ccc(-c2nnnn2-c2ccccc2)cc1 | 0.4 | -1.4 | · | 0.1 | 7.5 | 1.6
COc1cc(NS(=O)(=O)c2ccc(NC(=S)NC(=O)/C=C/c3ccc(OC)c(OC)c3)cc2)ncn1 | 10.7 | -1.7 | 79.2* | 2.2 | -3.3 | -0.4
Cn1cc(C(c2ccccn2)c2cn(C)c3ccccc23)c2ccccc21 | 6.0 | 0.3 | 77.6* | -0.5 | -9.5 | -0.1
CCOc1ccc(N2C(=O)CC(NCC#N)C2=O)cc1 (centres undefined) | -4.4 | -2.5 | · | 3.3 | -15.4 | -5.3
CCOc1ccc(NC(=O)C2CC(=O)N(CCc3ccc(OC)c(OC)c3)C2)cc1OCC (centres undefined) | · | -5.2 | · | -2.3 | -1.1 | -3.2
Cn1c2ccccc2n2c(=O)c(Cl)c(-c3ccccc3)c(C#N)c12 | 4.9 | 10.8 | 72.9* | 3.4 | -20.6 | 14.7
